# Measured values from ChEMBL document CHEMBL2040843, “Synthesis and in vitro stability of nucleoside 5'-phosphonate derivatives” (Eur J Med Chem, 2012).
# Activity calls are given as the source filed them. No cut-off for these calls is given here.
# Experiments:
# [1] = system: Platelet; test: Induction of platelets aggregation in human platelet rich plasma at 10^-4 M after 3 mins by light transmission aggregometry analysis; format: functional, cell-free
# In short: (§1)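 PRP from citrated whole blood (9:1) of healthy volunteers taken 2 h after an acetylsalicylic acid tablet; centrifuged 150g, 21 °C, 10 min. Pre-warmed PRP at 37 °C with test agent (10^-4 M) or vehicle; aggregation triggered with 10^-6 M ADP; shape change and aggregation followed 3 min by light transmission aggregometry.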
# [2] = Antiplatelet activity against human platelets assessed as inhibition of ADP-induced platelet aggregation at 10^-4 M after 3 mins by light transmission aggregometry analysis; format: functional; conditions: 0.05 h; in short: as §1
# [3] = Half life in Wistar rat liver homogenates at 50 uM by HPLC analysis; format: ADME, tissue-based
# In short: (§2)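 Male Wistar rat liver washed in ice-cold saline, homogenized in 50 mM Tris-HCl pH 7.4 (4 mL/g); 2000 × g, 10 min, 4 °C supernatant stored −80 °C. Compound from 10^-2 M DMSO stock incubated at 50 μM final, 37 °C, up to 360 min; HPLC with external-standard peak areas. First-order kinetics from semilogarithmic plots; mean ± SD of three independent experiments.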
# [4] = (§3) Metabolic stability in Wistar rat liver homogenates assessed as compound degradation at 50 uM after 6 hrs by HPLC analysis; format: ADME, tissue-based; conditions: Wistar, liver homogenates, read-out: Drug degradation; in short: as §2
# [5] = (§4) Metabolic stability in human whole blood assessed as compound degradation after 6 hrs by HPLC analysis; format: ADME, tissue-based; conditions: whole blood, read-out: Drug degradation
# In short: (§5)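 Compound from 10^-2 M DMSO stock incubated at 50 μM final in whole blood from healthy subjects (3 mL) at 37 °C for intervals up to 360 min. Remaining parent quantified by reversed-phase HPLC, peak areas against external standards; semilogarithmic regression for first-order kinetics; mean ± SD of three independent experiments.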
# [6] = system: Liver; test: Drug degradation in Wistar rat liver homogenates assessed as increase in guanine formation by HPLC analysis; format: ADME, tissue-based; conditions: tissue homogenate
# In short: (§6)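 Supernatant of male Wistar rat liver homogenate (Tris-HCl 50 mM, pH 7.4; 2000 × g) incubated at 37 °C with 50 μM compound up to 360 min. Guanine measured by RP18 HPLC, water/acetonitrile 99:1 with 0.01 M H3PO4, 0.8 mL/min, external-standard peak areas.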
# [7] = system: Liver; test: as §3; format: ADME, tissue-based; conditions: tissue homogenate, 6 h, 50 µM; in short: as §2
# [8] = system: Blood; test: as §4; format: ADME, tissue-based; conditions: blood, 6 h; in short: as §5
# [9] = system: Liver; test: Metabolic stability in Wistar rat liver homogenates assessed as increase in guanine formation by HPLC analysis; format: ADME, tissue-based; conditions: tissue homogenate; in short: as §6
Structure (SMILES),Activity [1],also measured
Nc1ncnc2c1ncn2[C@@H]1O[C@H](CNC(=O)CP(=O)(O)O)[C@@H](O)[C@H]1O,inactive,–
CCOP(=O)(CC(=O)NC[C@H]1O[C@@H](n2cnc3c(N)ncnc32)[C@H](O)[C@@H]1O)OCC,inactive,–
CCOP(=O)(CC(=O)OC[C@H](CO)O[C@H](CO)n1cnc2c(N)ncnc21)OCC,inactive,–
CCOP(=O)(CC(=O)OC[C@H]1O[C@@H](n2cnc3c(=O)[nH]c(N)nc32)[C@H](O)[C@@H]1O)OCC,inactive,"inhibition at 100 µM [2]: ≤ 70%; half-life at 50 µM [3]: 2.33 h; metabolised at 6 h, 50 µM [4]: 80%; metabolised at 6 h [5]: 20%; Drug degradation [6]: Active"
CCOP(=O)(CC(=O)OC[C@H]1O[C@@H](n2cnc3c(=O)[nH]cnc32)[C@H](O)[C@@H]1O)OCC,inactive,–
O=C(CP(=O)(O)O)NC[C@H]1O[C@@H](n2cnc3c(=O)[nH]cnc32)[C@H](O)[C@@H]1O,inactive,–
CCOP(=O)(CC(=O)OC[C@H]1O[C@@H](n2cnc3c(=O)[nH]c(NC(=O)C(C)C)nc32)[C@H](O)[C@@H]1O)OCC,inactive,–
CC(C)C(=O)Nc1nc2c(ncn2[C@@H]2O[C@H](COC(=O)CP(=O)(O)O)[C@@H](O)[C@H]2O)c(=O)[nH]1,inactive,–
CCOP(=O)(O)CC(=O)OCCOCn1cnc2c(N)ncnc21,inactive,inhibition at 100 µM [2]: ≤ 70%; Stability [7]: Stable; Stability [8]: Stable
Nc1nc2c(ncn2[C@@H]2O[C@H](CO)[C@@H](O)[C@H]2O)c(=O)[nH]1 [GUANOSINE],–,half-life at 50 µM [3]: 0.00403 h; Stability [9]: Unstable
CCOP(=O)(CC(=O)OCCOCn1cnc2c(N)ncnc21)OCC,inactive,–
CCOP(=O)(CC(=O)OC[C@H]1O[C@@H](n2cnc3c(N)ncnc32)[C@H](O)[C@@H]1O)OCC,inactive,–
CCOP(=O)(CC(=O)NC[C@H](CO)O[C@H](CO)n1cnc2c(N)ncnc21)OCC,inactive,–
Nc1ncnc2c1ncn2[C@@H]1O[C@H](COC(=O)CP(=O)(O)O)[C@@H](O)[C@H]1O [ADENOSINE PHOSPHONOACETIC ACID],inactive,inhibition at 100 µM [2]: ≤ 70%; Stability [7]: Stable; Stability [8]: Stable
CCOP(=O)(CC(=O)NC[C@H]1O[C@@H](n2cnc3c(=O)[nH]cnc32)[C@H](O)[C@@H]1O)OCC,inactive,–
CCOP(=O)(CC(=O)OC[C@H]1O[C@@H](n2c(SC)nc3c(N)ncnc32)[C@H](O)[C@@H]1O)OCC,inactive,–
Nc1nc2c(ncn2[C@@H]2O[C@H](COC(=O)CP(=O)(O)O)[C@@H](O)[C@H]2O)c(=O)[nH]1,inactive,–
